Experiments:
[1] = molecular target: T1, MAO-B (Rattus norvegicus, UniProt P19643); test: Inhibition of MAO-B in rat forebrain using [14C]PEA as substrate at 30 uM incubated for 20 mins prior to substrate addition measured after 10 mins by liquid scintillation counting analysis; assay type: tissue-based; conditions: probe [14C]PEA
T1 sequence (P19643 whole entry): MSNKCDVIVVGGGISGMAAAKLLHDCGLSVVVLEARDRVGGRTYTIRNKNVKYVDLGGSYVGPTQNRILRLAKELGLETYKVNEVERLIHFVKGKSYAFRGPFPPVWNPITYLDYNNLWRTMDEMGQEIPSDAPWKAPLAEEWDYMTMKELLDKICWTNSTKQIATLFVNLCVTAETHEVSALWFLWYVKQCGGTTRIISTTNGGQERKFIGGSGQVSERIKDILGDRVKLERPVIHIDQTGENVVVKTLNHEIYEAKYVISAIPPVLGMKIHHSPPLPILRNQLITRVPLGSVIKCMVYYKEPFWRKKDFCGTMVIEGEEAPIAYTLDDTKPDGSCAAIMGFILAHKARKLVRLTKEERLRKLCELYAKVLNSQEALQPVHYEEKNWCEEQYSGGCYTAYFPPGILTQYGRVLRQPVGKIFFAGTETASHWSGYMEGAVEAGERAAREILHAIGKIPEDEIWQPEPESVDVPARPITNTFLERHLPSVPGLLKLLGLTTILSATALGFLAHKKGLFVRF

[2] = molecular target: T2, MAO-A (Rattus norvegicus, UniProt P21396); test: Inhibition of MAO-A in rat forebrain using [14C]5-HT as substrate at 30 uM incubated for 20 mins prior to substrate addition measured after 5 mins by liquid scintillation counting analysis; assay type: tissue-based; conditions: probe [14C]5-HT
T2 sequence (P21396 whole entry): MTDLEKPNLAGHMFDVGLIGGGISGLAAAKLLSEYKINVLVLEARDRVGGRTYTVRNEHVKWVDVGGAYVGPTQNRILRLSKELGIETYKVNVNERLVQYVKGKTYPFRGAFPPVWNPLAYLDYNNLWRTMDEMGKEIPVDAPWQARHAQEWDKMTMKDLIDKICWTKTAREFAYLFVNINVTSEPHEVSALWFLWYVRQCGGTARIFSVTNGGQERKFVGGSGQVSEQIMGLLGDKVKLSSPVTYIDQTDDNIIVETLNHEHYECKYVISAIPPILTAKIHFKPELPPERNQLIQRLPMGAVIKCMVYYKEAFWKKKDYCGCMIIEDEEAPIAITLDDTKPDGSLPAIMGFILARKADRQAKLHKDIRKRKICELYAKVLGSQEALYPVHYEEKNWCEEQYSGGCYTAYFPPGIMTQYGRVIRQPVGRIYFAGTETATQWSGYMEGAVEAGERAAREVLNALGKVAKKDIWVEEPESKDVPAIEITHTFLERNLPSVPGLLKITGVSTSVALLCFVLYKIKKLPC

[3] = molecular target: Cytochrome P450 3A4 (Homo sapiens, UniProt P08684); test: Inhibition of CYP3A4 in human liver microsomes assessed as terfenadine hydroxylation after 20 mins by LC/MS/MS analysis; assay type: ADME, Microsome
Cytochrome P450 3A4, sequence (P08684 whole entry): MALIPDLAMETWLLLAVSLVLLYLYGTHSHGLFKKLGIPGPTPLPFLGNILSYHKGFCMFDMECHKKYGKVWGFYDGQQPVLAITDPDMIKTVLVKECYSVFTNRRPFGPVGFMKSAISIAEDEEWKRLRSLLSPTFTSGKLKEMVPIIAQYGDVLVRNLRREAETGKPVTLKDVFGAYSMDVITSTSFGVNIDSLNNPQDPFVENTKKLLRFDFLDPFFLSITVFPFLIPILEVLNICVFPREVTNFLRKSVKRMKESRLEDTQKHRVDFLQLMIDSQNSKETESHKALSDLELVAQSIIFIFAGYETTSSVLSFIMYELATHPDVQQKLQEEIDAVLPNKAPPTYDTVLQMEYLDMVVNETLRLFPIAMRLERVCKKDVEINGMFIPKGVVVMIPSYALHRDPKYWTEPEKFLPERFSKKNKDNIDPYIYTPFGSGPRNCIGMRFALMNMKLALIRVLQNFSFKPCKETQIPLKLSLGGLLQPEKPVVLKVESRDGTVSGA

[4] = molecular target: Cytochrome P450 2D6 (Homo sapiens, UniProt P10635); test: Inhibition of CYP2D6 in human liver microsomes assessed as dextromethorphan O-demethylation after 20 mins by LC/MS/MS analysis; assay type: ADME, Microsome
Cytochrome P450 2D6, sequence (P10635 whole entry): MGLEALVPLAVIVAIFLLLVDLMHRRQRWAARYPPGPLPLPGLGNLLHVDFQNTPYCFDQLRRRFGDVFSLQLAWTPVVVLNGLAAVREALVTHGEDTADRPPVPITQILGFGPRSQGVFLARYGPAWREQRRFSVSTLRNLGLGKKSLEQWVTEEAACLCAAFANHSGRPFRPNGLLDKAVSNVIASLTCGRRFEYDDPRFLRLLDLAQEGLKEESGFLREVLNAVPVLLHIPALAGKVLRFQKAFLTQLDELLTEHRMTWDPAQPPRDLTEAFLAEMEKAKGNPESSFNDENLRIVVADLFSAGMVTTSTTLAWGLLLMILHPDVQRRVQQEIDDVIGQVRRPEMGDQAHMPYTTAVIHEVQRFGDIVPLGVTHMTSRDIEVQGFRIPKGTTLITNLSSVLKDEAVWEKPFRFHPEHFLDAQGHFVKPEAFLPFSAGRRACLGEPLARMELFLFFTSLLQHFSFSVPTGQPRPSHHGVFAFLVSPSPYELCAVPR

[5] = molecular target: Cytochrome P450 2C9 (Homo sapiens, UniProt P11712); test: Inhibition of CYP2C9 in human liver microsomes assessed as tolbutamide hydroxylation after 20 mins by LC/MS/MS analysis; assay type: ADME, Microsome
Cytochrome P450 2C9, sequence (P11712 whole entry): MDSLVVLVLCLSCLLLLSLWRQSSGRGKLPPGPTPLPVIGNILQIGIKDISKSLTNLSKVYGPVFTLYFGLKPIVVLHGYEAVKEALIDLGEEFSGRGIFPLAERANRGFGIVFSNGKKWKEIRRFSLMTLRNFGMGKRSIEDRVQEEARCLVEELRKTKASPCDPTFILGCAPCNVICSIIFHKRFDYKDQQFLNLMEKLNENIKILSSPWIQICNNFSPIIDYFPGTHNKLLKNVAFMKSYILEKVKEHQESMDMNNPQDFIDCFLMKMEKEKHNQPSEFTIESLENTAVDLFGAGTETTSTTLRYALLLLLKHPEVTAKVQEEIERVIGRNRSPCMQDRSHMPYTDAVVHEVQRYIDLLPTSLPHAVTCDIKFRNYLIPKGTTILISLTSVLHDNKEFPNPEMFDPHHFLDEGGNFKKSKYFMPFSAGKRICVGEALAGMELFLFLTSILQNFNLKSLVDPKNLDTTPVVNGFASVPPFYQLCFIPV

[6] = molecular target: T3, Cytochrome P450 1A2 (Homo sapiens, UniProt P05177); test: Inhibition of CYP1A2 in human liver microsomes assessed as ethoxyresorufin O-deethylation after 20 mins by fluorescence plate reader analysis; assay type: ADME, Microsome
T3 sequence (P05177 whole entry): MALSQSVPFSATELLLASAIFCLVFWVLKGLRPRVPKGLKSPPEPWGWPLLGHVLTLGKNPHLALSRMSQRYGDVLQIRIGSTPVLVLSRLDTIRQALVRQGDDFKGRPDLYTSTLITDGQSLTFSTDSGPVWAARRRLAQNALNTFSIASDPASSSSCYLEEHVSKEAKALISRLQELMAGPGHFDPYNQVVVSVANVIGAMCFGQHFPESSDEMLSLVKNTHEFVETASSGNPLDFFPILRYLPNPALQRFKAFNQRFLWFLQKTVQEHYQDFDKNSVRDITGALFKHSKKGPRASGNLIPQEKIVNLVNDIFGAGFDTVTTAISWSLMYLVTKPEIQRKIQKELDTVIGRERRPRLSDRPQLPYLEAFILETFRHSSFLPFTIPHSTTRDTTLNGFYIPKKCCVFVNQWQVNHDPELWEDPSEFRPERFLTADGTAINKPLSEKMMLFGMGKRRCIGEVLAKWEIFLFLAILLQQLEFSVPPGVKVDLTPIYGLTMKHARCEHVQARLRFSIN

[7] = tested on: Staphylococcus aureus; test: Antibacterial activity against methicillin-resistant Staphylococcus aureus SR3637 infected in JCL/ICR mouse systemic infection model assessed as mortality administered as iv measured over 7 days; assay type: functional; conditions: 168 h
Method in brief: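 Lethal systemic infection model in mice; test agents were given intravenously.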

[8] = tested on: Staphylococcus aureus; test: Antibacterial activity against methicillin-resistant Staphylococcus aureus SR3637 assessed as growth inhibition by broth microdilution method; assay type: functional
[9] = tested on: Haemophilus influenzae; test: Antibacterial activity against Haemophilus influenzae SR27914 clinical isolate assessed as growth inhibition by broth microdilution method; assay type: functional
[10] = tested on: Streptococcus pneumoniae; test: Antibacterial activity against Streptococcus pneumoniae SR26207 clinical isolate assessed as growth inhibition by broth microdilution method; assay type: functional
[11] = tested on: Staphylococcus aureus; test: Antibacterial activity against linezolid-resistant Staphylococcus aureus NRS271 assessed as growth inhibition by broth microdilution method; assay type: functional
[12] = tested on: Enterococcus faecalis; test: Antibacterial activity against Enterococcus faecalis SR1004 clinical isolate assessed as growth inhibition by broth microdilution method; assay type: functional
[13] = tested on: Staphylococcus aureus; test: Antibacterial activity against Staphylococcus aureus SR20549 clinical isolate assessed as growth inhibition by broth microdilution method; assay type: functional
[14] = tested on: Staphylococcus aureus; test: Antibacterial activity against Staphylococcus aureus Smith assessed as growth inhibition by broth microdilution method; assay type: functional
[15] = tested on: Moraxella catarrhalis; test: Antibacterial activity against Moraxella catarrhalis SR26840 clinical isolate assessed as growth inhibition by broth microdilution method; assay type: functional
[16] = tested on: Enterococcus faecium; test: Antibacterial activity against Enterococcus faecium SR7940 clinical isolate assessed as growth inhibition by broth microdilution method; assay type: functional
[17] = tested on: Staphylococcus aureus; test: Potency index, ratio of linezolid ED50 to compound ED50 for methicillin-resistant Staphylococcus aureus SR3637 infected in iv dosed JCL/ICR mouse systemic infection model; assay type: functional

`CNC(=O)N1CCN(c2ccc(N3C[C@H](CNC(=S)OC)OC3=O)cc2F)CCN1` gave an inhibition at 10 min, 30 µM [1] of 3.1%, an inhibition at 5 min, 30 µM [2] of 3.4% and an IC50 [3] of over 20 µM. The IC50 [4] was over 20 µM, the IC50 [5] was over 20 µM and the IC50 [6] was over 20 µM. It also gave an ED50 [7] of 0.86 mg/kg, an MIC [8] of 0.5 µg/mL and an MIC [9] of 16 µg/mL. For the same compound, the MIC [10] was 0.25 µg/mL, the MIC [11] was 8 µg/mL and the MIC [12] was 0.5 µg/mL. It also gave an MIC [13] of 0.25 µg/mL, an MIC [14] of 0.5 µg/mL and an MIC [15] of 2 µg/mL. For the same compound, the MIC [16] was 0.25 µg/mL.
In the case of `COC(=S)NC[C@H]1CN(c2ccc(N3CCNN(C(=O)C(F)F)CC3)c(F)c2)C(=O)O1`, the “Ratio ED50” value [17] is reported as 3, the inhibition at 10 min, 30 µM [1] is reported as 0.1% and the inhibition at 5 min, 30 µM [2] is reported as 9.2%. It also gave an IC50 [3] of over 20 µM, an IC50 [4] of over 20 µM and an IC50 [5] of over 20 µM. For the same compound, the IC50 [6] was over 20 µM, the ED50 [7] was 0.77 mg/kg and the MIC [8] was 0.25 µg/mL. For the same compound, the MIC [9] was 4 µg/mL, the MIC [10] was 0.063 µg/mL and the MIC [11] was 4 µg/mL. It also gave an MIC [12] of 0.25 µg/mL, an MIC [13] of 0.125 µg/mL and an MIC [14] of 0.5 µg/mL. The MIC [15] was 2 µg/mL and the MIC [16] was 0.25 µg/mL.
For `CC(=O)NC[C@H]1CN(c2ccc(N3CCOCC3)c(F)c2)C(=O)O1` [LINEZOLID], the “inhibition (INH)” value ([3]; human, microsomes, 20 min) was “Active”, the “inhibition (INH)” value ([4]; human, microsomes, 20 min) was “Active” and the “inhibition (INH)” value ([5]; human, microsomes, 20 min) was “Active”. For the same compound, the “inhibition (INH)” value ([6]; human, microsomes, 20 min) was “Active”, the MIC [9] was 16 µg/mL and the MIC [11] was 32 µg/mL. For the same compound, the MIC [15] was 8 µg/mL and the MIC [16] was 2 µg/mL.

— ChEMBL document CHEMBL2434863, “Synthesis and in vitro/in vivo antibacterial activity of oxazolidinones having thiocarbamate at C-5 on the A-ring and an amide- or urea-substituted [1,2,5]triazepane or [1,2,5]oxadiazepane as the C-ring” (Eur J Med Chem, 2013)
